From ChEMBL document CHEMBL1777685, “Biological evaluation of novel benzisoxazole derivatives as PPARδ agonists” (Bioorg Med Chem, 2011)
Activity calls are given as the source filed them. No cut-off for these calls is given here.

Key:
[1] = target: T1, Peroxisome proliferator-activated receptor gamma (Homo sapiens, UniProt P37231); assay type: functional, cell-based, CV-1
T1 sequence (P37231 whole entry): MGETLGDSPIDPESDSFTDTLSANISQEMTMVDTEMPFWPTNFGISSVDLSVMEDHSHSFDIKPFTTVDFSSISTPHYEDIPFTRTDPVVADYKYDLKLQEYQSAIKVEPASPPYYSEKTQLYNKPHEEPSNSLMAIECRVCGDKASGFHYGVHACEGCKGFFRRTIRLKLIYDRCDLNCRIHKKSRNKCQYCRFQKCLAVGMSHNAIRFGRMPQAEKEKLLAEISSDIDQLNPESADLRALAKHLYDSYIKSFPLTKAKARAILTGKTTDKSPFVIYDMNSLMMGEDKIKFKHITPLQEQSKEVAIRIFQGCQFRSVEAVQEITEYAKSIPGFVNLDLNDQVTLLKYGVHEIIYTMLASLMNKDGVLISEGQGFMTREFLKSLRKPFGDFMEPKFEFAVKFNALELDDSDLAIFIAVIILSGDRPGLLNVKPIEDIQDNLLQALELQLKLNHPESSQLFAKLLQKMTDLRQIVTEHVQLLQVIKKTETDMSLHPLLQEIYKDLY

[2] = target: T2, Peroxisome proliferator-activated receptor alpha (Homo sapiens, UniProt Q07869); assay: Agonist activity at human PPARalpha-LBD expressed in CV1 cells co-transfected with Gal4 after 40 hrs by luciferase based transactivation assay; assay type: functional, cell-based, CV-1
T2 sequence (Q07869 whole entry): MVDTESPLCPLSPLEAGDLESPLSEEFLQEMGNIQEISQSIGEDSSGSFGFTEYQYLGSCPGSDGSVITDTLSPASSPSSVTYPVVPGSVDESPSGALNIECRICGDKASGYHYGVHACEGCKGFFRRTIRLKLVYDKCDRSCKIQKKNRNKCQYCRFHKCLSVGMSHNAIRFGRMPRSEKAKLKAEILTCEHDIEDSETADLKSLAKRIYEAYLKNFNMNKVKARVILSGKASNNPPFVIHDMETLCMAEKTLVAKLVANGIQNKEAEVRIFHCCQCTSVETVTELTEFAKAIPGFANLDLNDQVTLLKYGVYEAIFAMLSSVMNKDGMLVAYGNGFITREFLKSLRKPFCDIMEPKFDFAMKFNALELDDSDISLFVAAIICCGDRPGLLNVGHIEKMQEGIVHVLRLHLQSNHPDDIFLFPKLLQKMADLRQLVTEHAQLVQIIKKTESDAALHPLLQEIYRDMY

[3] = target: T3, Peroxisome proliferator-activated receptor delta (Homo sapiens, UniProt Q03181); assay: Agonist activity at human PPARdelta-LBD expressed in CV1 cells co-transfected with Gal4 after 40 hrs by luciferase based transactivation assay; assay type: functional, cell-based, CV-1
T3 sequence (Q03181 whole entry): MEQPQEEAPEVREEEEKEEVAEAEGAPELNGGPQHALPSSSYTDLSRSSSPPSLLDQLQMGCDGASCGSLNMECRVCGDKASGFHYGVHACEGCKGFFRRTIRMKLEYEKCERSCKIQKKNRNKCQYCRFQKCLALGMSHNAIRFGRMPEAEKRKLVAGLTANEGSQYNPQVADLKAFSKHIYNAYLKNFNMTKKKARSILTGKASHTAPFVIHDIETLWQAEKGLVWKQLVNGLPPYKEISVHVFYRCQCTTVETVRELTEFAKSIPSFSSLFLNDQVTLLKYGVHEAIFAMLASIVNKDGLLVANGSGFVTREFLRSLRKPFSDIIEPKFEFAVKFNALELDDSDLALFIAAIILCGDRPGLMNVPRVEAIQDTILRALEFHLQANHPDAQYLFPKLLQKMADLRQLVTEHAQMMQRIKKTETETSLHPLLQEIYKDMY

[4] = species on record: Rattus norvegicus; assay: Induction of oligodendrocyte precursor cell differentiation isolated from Wistar rat fetal brain cortex at 0.1 uM after 3 days by anti O1-antibody immunostaining method; assay type: functional
[5] = species on record: Rattus norvegicus; assay: Induction of oligodendrocyte precursor cell differentiation isolated from Wistar rat fetal brain cortex at 0.01 uM after 3 days by anti O1-antibody immunostaining method; assay type: functional
Procedure, shortened: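 Primary mixed cultures from fetal Wistar rat cortex, with OPCs enriched on a Percoll gradient. Cells seeded at 1 × 10⁴/cover glass and cultured 4 days at 37 °C, 5% CO₂, then exposed to compound in DMSO (0.01% final) for 3 days; vehicle control 0.01% DMSO. Anti-O1 immunostaining, random images; stained area measured and given relative to control mean (100%).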

[6] = species on record: Rattus norvegicus; assay: Induction of oligodendrocyte precursor cell differentiation isolated from Wistar rat fetal brain cortex at 0.03 uM after 3 days by anti O1-antibody immunostaining method; assay type: functional

| Structure (SMILES) | EC50 [1] [µM] | EC50 [2] [µM] | EC50 [3] [µM] | Activity [4] | Activity [5] | Activity [6] |
| --- | --- | --- | --- | --- | --- | --- |
| CC(C)(Oc1ccc2c(CCc3nc(-c4ccccc4Cl)oc3C(C)(C)C)noc2c1)C(=O)O | > 10 | > 10 | > 10 |  |  |  |
| CC(C)c1oc(-c2ccc(C(C)(C)C)cc2)nc1CCc1noc2cc(OC(C)(C)C(=O)O)ccc12 | 1 | 2.9 | 1.2 |  |  |  |
| COc1ccc(CC2SC(=O)NC2=O)cc1C(=O)NCc1ccc(C(F)(F)F)cc1 (centres undefined) |  |  | > 10 | inactive |  |  |
| Cc1cc2c(CCc3nc(-c4ccc(Cl)cc4Cl)oc3C(C)C)noc2cc1OCC(=O)O |  |  |  | Active |  |  |
| CCCc1oc(-c2ccccc2)nc1CCc1noc2cc(OC(C)(C)C(=O)O)ccc12 | 19.1 | 13.2 | 9.8 |  |  |  |
| CCCCc1ccc(-c2nc(CCc3noc4cc(OC(C)(C)C(=O)O)ccc34)c(C(C)C)o2)cc1 | 2.6 | 3.3 | 0.7 |  |  |  |
| CC(C)c1oc(-c2ccc(Cl)cc2Cl)nc1CCc1noc2cc(OC(C)(C)C(=O)O)ccc12 | 26.3 | 8.6 | 0.1 |  |  |  |
| CC(C)c1oc(-c2ccccc2O)nc1CCc1noc2cc(OC(C)(C)C(=O)O)ccc12 | 14.6 | 10.4 | 0.9 |  |  |  |
| CC(C)c1oc(-c2ccccc2C(F)(F)F)nc1CCc1noc2cc(OC(C)(C)C(=O)O)ccc12 | > 10 | > 10 | > 10 |  |  |  |
| CCCCCCc1oc(-c2ccccc2Cl)nc1CCc1noc2cc(OC(C)(C)C(=O)O)ccc12 | 5.9 | 2.3 | 2 |  |  |  |
| Cc1cc(SCc2sc(-c3ccc(C(F)(F)F)cc3)nc2C)ccc1OCC(=O)O |  |  |  | Active | Active | Active |
| CC(C)c1oc(-c2ccccc2Cl)nc1CCc1noc2cc(OC(C)(C)C(=O)O)ccc12 | 31.1 | 34.1 | 1.3 |  |  |  |
| CC(C)c1oc(-c2c(Cl)cccc2Cl)nc1CCc1noc2cc(OC(C)(C)C(=O)O)ccc12 | > 10 | > 10 | > 10 |  |  |  |
| Cc1cc2c(CCc3sc(-c4ccc(C(F)(F)F)cc4)nc3C(C)C)noc2cc1OC(C)(C)C(=O)O | 0.91 | 0.2 | 0.011 | Active | Active | Active |
| CCc1oc(-c2ccccc2)nc1CCc1noc2cc(OC(C)(C)C(=O)O)ccc12 | 25.1 | 14.7 | 6.7 |  |  |  |
| CC(C)c1nc(-c2ccc(C(F)(F)F)cc2)sc1CCc1noc2cc(OC(C)(C)C(=O)O)ccc12 | 5.1 | 0.83 | 0.021 |  |  |  |
| CCCc1oc(-c2ccccc2Cl)nc1CCc1noc2cc(OC(C)(C)C(=O)O)ccc12 | 26.4 | 13.9 | 5.4 |  |  |  |
| Cc1oc(-c2ccccc2)nc1CCc1noc2cc(OC(C)(C)C(=O)O)ccc12 | 20.8 | 12.9 | 14.9 |  |  |  |
